Measured values as given in ChEMBL document CHEMBL1155504, “Synthesis of 4-[(diethylamino)methyl]-phenol derivatives as novel cholinesterase inhibitors with selectivity towards butyrylcholinesterase” (Bioorg Med Chem Lett, 2010).
The source made the active and inactive calls. No cut-off for these calls is given here.

Assays:
[1] = Selectivity ratio of IC50 for electric eel AChE to IC50 for horse serum BChE
Procedure, shortened: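 Ellman assay for each enzyme: enzyme, DTNB and test compound in 0.1 M potassium phosphate buffer, pH 8.0, pre-incubated 15 min at 37 °C. Started with ATC (AChE) or BTC (BChE) and read at 412 nm for 1 min. Five compound concentrations, each in triplicate; DMSO reference, enzyme-free blank. Ratio taken from the two IC50 values.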

Acetylcholinesterase = Acetylcholinesterase (Electrophorus electricus, UniProt O42275); test: Inhibition of electric eel AChE after 15 mins by Ellman's method
Chain of Acetylcholinesterase (O42275 whole entry): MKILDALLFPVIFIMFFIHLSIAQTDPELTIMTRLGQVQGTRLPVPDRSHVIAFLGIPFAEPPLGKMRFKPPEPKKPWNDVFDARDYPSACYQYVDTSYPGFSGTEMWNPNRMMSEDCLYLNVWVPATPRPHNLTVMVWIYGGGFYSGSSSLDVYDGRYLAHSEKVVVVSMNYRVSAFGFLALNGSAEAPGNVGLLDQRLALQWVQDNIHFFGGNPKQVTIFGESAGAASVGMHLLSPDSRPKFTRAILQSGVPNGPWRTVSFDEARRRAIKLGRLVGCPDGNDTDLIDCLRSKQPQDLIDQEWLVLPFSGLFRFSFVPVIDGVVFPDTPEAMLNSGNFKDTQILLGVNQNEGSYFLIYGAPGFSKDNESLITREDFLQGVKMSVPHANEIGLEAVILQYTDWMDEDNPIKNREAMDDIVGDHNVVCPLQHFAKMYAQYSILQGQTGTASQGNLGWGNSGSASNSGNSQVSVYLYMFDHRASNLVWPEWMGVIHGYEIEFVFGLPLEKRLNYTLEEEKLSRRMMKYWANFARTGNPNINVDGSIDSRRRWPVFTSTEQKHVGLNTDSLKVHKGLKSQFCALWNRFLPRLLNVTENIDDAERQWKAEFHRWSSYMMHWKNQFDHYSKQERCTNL

Cholinesterase = Cholinesterase (Equus caballus, UniProt P81908); test: Inhibition of horse serum BChE after 15 mins by Ellman's method
Chain of Cholinesterase (P81908 whole entry): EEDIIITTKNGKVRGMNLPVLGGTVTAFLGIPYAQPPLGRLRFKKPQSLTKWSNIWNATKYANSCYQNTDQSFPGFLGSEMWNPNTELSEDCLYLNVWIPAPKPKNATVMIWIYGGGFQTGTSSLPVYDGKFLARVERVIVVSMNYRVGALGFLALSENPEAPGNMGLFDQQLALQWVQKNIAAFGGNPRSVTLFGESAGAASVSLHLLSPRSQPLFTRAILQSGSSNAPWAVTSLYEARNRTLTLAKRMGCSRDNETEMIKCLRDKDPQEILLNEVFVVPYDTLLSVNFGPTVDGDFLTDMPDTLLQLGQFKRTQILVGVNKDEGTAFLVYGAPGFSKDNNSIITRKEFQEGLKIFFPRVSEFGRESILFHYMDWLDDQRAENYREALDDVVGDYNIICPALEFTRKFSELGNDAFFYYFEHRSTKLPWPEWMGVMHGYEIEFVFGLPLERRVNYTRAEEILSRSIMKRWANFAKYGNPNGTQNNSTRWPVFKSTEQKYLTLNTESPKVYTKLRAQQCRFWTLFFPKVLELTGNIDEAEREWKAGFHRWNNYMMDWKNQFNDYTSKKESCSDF

[2] = molecular target: Acetylcholinesterase (Electrophorus electricus) (UniProt O42275); test: Mixed-type inhibition of electric eel AChE at 50 to 100 nM by Lineweaver-Burke plot analysis
Chain of Acetylcholinesterase (Electrophorus electricus) (O42275 24-633 limits assumed): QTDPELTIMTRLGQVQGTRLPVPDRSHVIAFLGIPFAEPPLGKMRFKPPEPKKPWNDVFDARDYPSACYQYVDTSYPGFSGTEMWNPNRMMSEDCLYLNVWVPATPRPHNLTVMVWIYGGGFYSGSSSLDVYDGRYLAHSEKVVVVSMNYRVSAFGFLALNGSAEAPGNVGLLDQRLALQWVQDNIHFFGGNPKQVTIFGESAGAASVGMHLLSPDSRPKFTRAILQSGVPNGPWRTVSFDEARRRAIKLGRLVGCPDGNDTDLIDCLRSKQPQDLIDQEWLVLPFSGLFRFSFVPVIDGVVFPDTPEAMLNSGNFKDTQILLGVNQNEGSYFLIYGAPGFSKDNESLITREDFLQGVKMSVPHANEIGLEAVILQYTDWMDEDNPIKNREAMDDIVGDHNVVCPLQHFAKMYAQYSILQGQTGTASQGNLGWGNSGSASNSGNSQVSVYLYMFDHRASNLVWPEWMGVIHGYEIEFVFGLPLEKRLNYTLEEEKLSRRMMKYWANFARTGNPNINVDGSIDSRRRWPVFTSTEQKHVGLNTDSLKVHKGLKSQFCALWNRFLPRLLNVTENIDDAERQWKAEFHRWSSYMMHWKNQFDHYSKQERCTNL
Procedure, shortened: (§1)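 Ellman assay: enzyme, DTNB and inhibitor in 0.1 M potassium phosphate buffer, pH 8.0, pre-incubated 15 min at 37 °C. Reaction started with acetylthiocholine at 100–400 (unit unclear) and followed by absorbance at 412 nm. Inhibitor absent or at two levels. Inhibition type assigned from Lineweaver–Burk plots (1/V versus 1/[S]).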

[3] = molecular target: Cholinesterase (Equus caballus) (UniProt P81908); test: Mixed-type inhibition of horse serum BChE at 10 to 20 nM by Lineweaver-Burke plot analysis
Chain of Cholinesterase (Equus caballus) (P81908 whole entry): as the sequence (P81908 whole entry) above
Procedure, shortened: as §1, with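 “butyrylthiocholine” for “acetylthiocholine”, “100–500” for “100–400”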

Compound	Ratio IC50 [1]	IC50 (Acetylcholinesterase) [nM]	IC50 (Cholinesterase) [nM]	inhibition [2]	Activity [3]
CCN1CCN(CCCCCOc2ccc(CN(CC)CC)cc2)CC1	0.57	1760	3080		
CCN(CC)Cc1ccc(OCCCCCN2CCCCC2)cc1	6.44	4310	670		
CCN(CC)CCCCOc1ccc(CN(CC)CC)cc1	3.87	10600	2740		
CCN(CC)Cc1ccc(OCCCCCCCCN2CCCC2)cc1	5.42	84	15		
CCN1CCN(CCCCCCOc2ccc(CN(CC)CC)cc2)CC1	0.74	1620	2200		
CCN(CC)CCCCCCCCOc1ccc(CN(CC)CC)cc1	2.99	140	48		
CCN1CCN(CCCCCCCCCCOc2ccc(CN(CC)CC)cc2)CC1	3.1	580	190		
CCN(CC)Cc1ccc(OCCCCN2CCCCC2)cc1	9.4	6740	710		
CCN(CC)Cc1ccc(OCCCCCCCCN2CCN(C)CC2)cc1	18.6	210	11		
CCN(CC)Cc1ccc(OCCCCCCCCCCN2CCCC2)cc1	4.41	300	68		
CCN(CC)Cc1ccc(OCCN2CCCCC2)cc1	1.35	13700	10100		
CCCCN(CCCC)CCCCOc1ccc(CN(CC)CC)cc1	4.01	10300	2520		
CCCCN(CCCC)CCCCCOc1ccc(CN(CC)CC)cc1	1.29	2460	1900		
CCN(CC)Cc1ccc(OCCCCCCN2CCCCC2)cc1	0.65	890	1370		
CCCN(CCC)CCCCCOc1ccc(CN(CC)CC)cc1	3.13	5590	1780		
CCN(CC)CCCCCCCCCCOc1ccc(CN(CC)CC)cc1	11.3	310	27		
CCCCN(CCCC)CCCCCCCCOc1ccc(CN(CC)CC)cc1	8.45	140	17		
CCN(CC)Cc1ccc(OCCCCN2CCN(C)CC2)cc1	0.57	5580	9730		

Compound	Ratio IC50 [1]	IC50 (Acetylcholinesterase) [nM]	IC50 (Cholinesterase) [nM]	inhibition [2]	Activity [3]
CCN1CCN(CCCCCCCCOc2ccc(CN(CC)CC)cc2)CC1	5.38	77	14		
CCN(CC)CCCCCCOc1ccc(CN(CC)CC)cc1	0.58	960	1660		
CCCN(CCC)CCCCCCOc1ccc(CN(CC)CC)cc1	1.61	2160	1340		
CCCCN(CCCC)CCCCCCOc1ccc(CN(CC)CC)cc1	2.92	670	230		
CCN(CC)Cc1ccc(OCCCCCCCCCCN2CCCCC2)cc1	7.66	600	78		
CCN(CC)Cc1ccc(OCCCCN2CCCC2)cc1	2.44	3420	1400		
CCN(CC)Cc1ccc(OCCCCCN2CCCC2)cc1	0.32	500	1540		
CCN(CC)CCCCCOc1ccc(CN(CC)CC)cc1	1.89	8370	4420		
CCN(CC)Cc1ccc(OCCCCCN2CCN(C)CC2)cc1	0.27	2480	9350		
CCN(CC)Cc1ccc(OCCCCCCN2CCCC2)cc1	0.34	440	1280		
CCN(CC)Cc1ccc(OCCCCCCN2CCN(C)CC2)cc1	0.48	1820	3760		
CCN(CC)Cc1ccc(OCCCCCCCCN2CCCCC2)cc1	12.5	92	7.3	Active	Active
CCCN(CCC)CCCCCCCCOc1ccc(CN(CC)CC)cc1	18.8	170	9.1		
CCCCN(CCCC)CCCCCCCCCCOc1ccc(CN(CC)CC)cc1	16.5	260	15		
CCN(CC)Cc1ccc(OCCN2CCN(C)CC2)cc1	0.56	11500	20300		
CCCN(CCC)CCCCCCCCCCOc1ccc(CN(CC)CC)cc1	13.1	340	26		
CCCN(CCC)CCCCOc1ccc(CN(CC)CC)cc1	1.17	13700	11700		
CCN(CC)Cc1ccc(OCCCCCCCCCCN2CCN(C)CC2)cc1	16.5	540	33		
